Experimental data from ChEMBL document CHEMBL1765069, “Decahydroquinoline amides as highly selective CB2 agonists: role of selectivity on in vivo efficacy in a rodent model of analgesia” (Bioorg Med Chem Lett, 2011).
Values joined by “and” are separate entries in the source; they are usually repeats but may differ in a detail not shown here. Equal entries are not always repeated.

Tests used:
Cannabinoid receptor 2 [1] = target: T1, Cannabinoid receptor 2 (Homo sapiens, UniProt P34972); assay: Agonist activity at human CB2 receptor expressed in CHOK1 cells assessed as inhibition of forskolin-induced cAMP production treated 15 mins before forskolin challenge measured after 1 hr by HTRF assay; assay type: functional, cell-based, CHO-K1
Outline: (§1)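 CHO-K1 cells (1000 per well) expressing human or rat CB1 or CB2 were preincubated with compound for 15 min at room temperature. Forskolin was then added at its EC70 for 30 min at room temperature. cAMP was detected by HTRF (d2-cAMP plus anti-cAMP cryptate) after a final 1 h incubation at room temperature. Values are reported as IC50 with % Emax.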

Cannabinoid receptor 1 [2] = target: T2, Cannabinoid receptor 1 (Homo sapiens, UniProt P21554); assay: Agonist activity at human CB1 receptor expressed in CHOK1 cells assessed as inhibition of forskolin-induced cAMP production treated 15 mins before forskolin challenge measured after 1 hr by HTRF assay; assay type: functional, cell-based, CHO-K1; outline: as §1
Cannabinoid receptor 2 [3] = target: T1, Cannabinoid receptor 2; assay: Agonist activity at human CB2 receptor expressed in CHOK1 cells assessed as inhibition of forskolin-induced cAMP production treated 15 mins before forskolin challenge measured after 1 hr by HTRF assay relative to control; assay type: functional, cell-based; details: CHO-K1
Outline: (§2)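 CHO-K1 cells (1000 per well) expressing human or rat CB1 or CB2 were preincubated with compound at room temperature for 15 min. Forskolin at EC70 was then added for a further 30 min at room temperature. cAMP was read by HTRF (d2-cAMP plus anti-cAMP-cryptate, final 1 h at room temperature). IC50 and % Emax were reported.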

Cannabinoid receptor 1 [4] = target: T2, Cannabinoid receptor 1; assay: Agonist activity at human CB1 receptor expressed in CHOK1 cells assessed as inhibition of forskolin-induced cAMP production treated 15 mins before forskolin challenge measured after 1 hr by HTRF assay relative to control; assay type: functional, cell-based; details: CHO-K1; outline: as §2

T2 sequence (P21554 whole entry): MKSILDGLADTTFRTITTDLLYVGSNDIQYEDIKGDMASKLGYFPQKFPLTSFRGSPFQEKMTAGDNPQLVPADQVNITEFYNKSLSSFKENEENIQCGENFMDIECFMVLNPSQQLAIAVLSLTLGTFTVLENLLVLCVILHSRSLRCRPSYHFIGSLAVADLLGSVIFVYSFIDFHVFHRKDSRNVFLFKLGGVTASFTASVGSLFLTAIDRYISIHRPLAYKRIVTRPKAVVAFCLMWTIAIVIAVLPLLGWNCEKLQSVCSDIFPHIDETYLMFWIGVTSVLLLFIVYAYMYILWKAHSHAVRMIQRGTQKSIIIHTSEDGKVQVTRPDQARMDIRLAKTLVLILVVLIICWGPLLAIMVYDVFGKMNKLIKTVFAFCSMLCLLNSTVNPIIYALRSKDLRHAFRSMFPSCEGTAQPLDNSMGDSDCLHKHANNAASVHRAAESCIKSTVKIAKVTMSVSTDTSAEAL
T1 sequence (P34972 whole entry): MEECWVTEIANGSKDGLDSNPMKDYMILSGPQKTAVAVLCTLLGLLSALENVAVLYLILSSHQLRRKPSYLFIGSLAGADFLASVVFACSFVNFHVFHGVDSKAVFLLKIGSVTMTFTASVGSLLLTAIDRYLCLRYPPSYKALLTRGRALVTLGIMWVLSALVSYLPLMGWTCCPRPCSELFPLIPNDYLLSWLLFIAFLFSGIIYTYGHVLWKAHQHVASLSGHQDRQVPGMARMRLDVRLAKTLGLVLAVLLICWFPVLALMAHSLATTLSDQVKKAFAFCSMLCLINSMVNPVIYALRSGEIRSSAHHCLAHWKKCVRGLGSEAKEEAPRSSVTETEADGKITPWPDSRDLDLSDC

SMILES | IC50 (Cannabinoid receptor 2 [1]) | IC50 (Cannabinoid receptor 1 [2]) | Emax (Cannabinoid receptor 2 [3]) | Emax (Cannabinoid receptor 1 [4])
O=C(c1csc(-c2ccncc2)n1)N1CCC(O)(c2ccccc2)[C@@H]2CCCC[C@@H]21 (some centres undefined) [listing 1 of 2 here] | 5220 nM and 597 nM | > 17 µM | – | –
O=C(c1cc(-c2ccccc2F)n[nH]1)N1CC[C@](O)(c2ccccc2)[C@H]2CCCC[C@@H]21 | 1290 nM | > 17 µM | – | –
CS(=O)(=O)c1ccc([C@@]2(O)CCN(C(=O)c3ccccc3)[C@H]3CCCC[C@@H]32)cc1 | 106 nM | – | 56% | –
COc1ccc([C@@]2(O)CCN(C(=O)c3ccccc3)[C@H]3CCCC[C@@H]32)cc1 | 358 nM | – | 66% | –
O=C(c1ccccc1)N1CC[C@](O)(c2cccnc2)[C@H]2CCCC[C@@H]21 | 938 nM | – | 86% | –
O=C(c1ccccc1)N1CC[C@](O)(c2ccc(Cl)cc2)[C@H]2CCCC[C@@H]21 | 155 nM | – | 88% | –
O=C(c1ccccc1)N1CC[C@](O)(c2cccc(Cl)c2)[C@H]2CCCC[C@@H]21 | 493 nM | – | 69% | –
N#Cc1cccc([C@@]2(O)CCN(C(=O)c3ccccc3)[C@H]3CCCC[C@@H]32)c1 | 1050 nM | – | 85% | –
CS(=O)(=O)c1cccc([C@@]2(O)CCN(C(=O)c3ccccc3)[C@H]3CCCC[C@@H]32)c1 | 338 nM | – | 52% | –
O=C(c1ccccc1)N1CC[C@](O)(c2cccc(C(F)(F)F)c2)[C@H]2CCCC[C@@H]21 | 810 nM | – | -16% | –
O=C(c1ccccc1)N1CC[C@](O)(c2ccccn2)[C@H]2CCCC[C@@H]21 | 1360 nM | – | 65% | –
O=C(c1cccc2[nH]ncc12)N1CCC(O)(c2ccccc2)[C@@H]2CCCC[C@@H]21 (some centres undefined) [listing 1 of 2 here] | 4.9 nM | 4.25 µM | – | –
O=C(c1cc(-c2ccccc2F)[nH]n1)N1CC[C@](O)(c2ccccc2)[C@H]2CCCC[C@@H]21 | – | – | 81% | 56%
O=C(c1cccc2[nH]ncc12)N1CCC(O)(c2ccccc2)[C@@H]2CCCC[C@@H]21 (some centres undefined) [listing 2 of 2 here] | – | – | 100% | 95%
O=C(c1csc(-c2ccncc2)n1)N1CCC(O)(c2ccccc2)[C@@H]2CCCC[C@@H]21 (some centres undefined) [listing 2 of 2 here] | – | – | 77% and 89% | 10% and 3%
CN1CCCCC1C(=O)N1CC[C@@](O)(c2ccccc2)[C@@H]2CCCC[C@@H]21 (mixture of isomers) | 56 nM | > 17 µM | 100% | –
O=C(C1CNCCN1)N1CC[C@@](O)(c2ccccc2)[C@@H]2CCCC[C@@H]21 (mixture of isomers) | 62 nM | > 17 µM | 91% | –
CN1CC(C(=O)N2CC[C@@](O)(c3ccccc3)[C@@H]3CCCC[C@@H]32)CCC1=O (mixture of isomers) | 135 nM | > 17 µM | 99% | –
O=C1CC(C(=O)N2CC[C@@](O)(c3ccccc3)[C@@H]3CCCC[C@@H]32)CN1 (mixture of isomers) | 3470 nM | > 17 µM | 89% | –
O=C1CCC(C(=O)N2CC[C@@](O)(c3ccccc3)[C@@H]3CCCC[C@@H]32)N1 (mixture of isomers) | 193 nM | > 17 µM | 102% | –
O=C(c1ccon1)N1CC[C@@](O)(c2ccccc2)[C@@H]2CCCC[C@@H]21 (racemic) | 11 nM | > 17 µM | 102% | –
O=C(c1ccncc1F)N1CC[C@@](O)(c2ccccc2)[C@@H]2CCCC[C@@H]21 (racemic) | 6.3 nM | > 17 µM | 99% | –

SMILES | IC50 (Cannabinoid receptor 2 [1]) | IC50 (Cannabinoid receptor 1 [2]) | Emax (Cannabinoid receptor 2 [3]) | Emax (Cannabinoid receptor 1 [4])
Cn1ccnc1C(=O)N1CC[C@@](O)(c2ccccc2)[C@@H]2CCCC[C@@H]21 (racemic) | 124 nM | > 17 µM | 100% | –
Cc1cccc(C(=O)N2CC[C@@](O)(c3ccccc3)[C@@H]3CCCC[C@@H]32)n1 (racemic) | 6.1 nM | > 17 µM | 99% | –
O=C(c1ccc(OCC(F)(F)F)nc1)N1CC[C@@](O)(c2ccccc2)[C@@H]2CCCC[C@@H]21 (racemic) | 16 nM | > 17 µM | 100% | –
O=C(c1nnc[nH]1)N1CC[C@@](O)(c2ccccc2)[C@@H]2CCCC[C@@H]21 (racemic) | 282 nM | > 17 µM | 101% | –
O=C(c1ccc(C2CC2)nc1)N1CC[C@@](O)(c2ccccc2)[C@@H]2CCCC[C@@H]21 (racemic) | 12 nM | > 17 µM | 96% | –
CN1CCC(C(=O)N2CC[C@@](O)(c3ccccc3)[C@@H]3CCCC[C@@H]32)CC1 (racemic) | 395 nM | > 17 µM | 98% | –
O=C([C@@H]1C[C@@H](O)CCN1)N1CC[C@@](O)(c2ccccc2)[C@@H]2CCCC[C@@H]21 (racemic) | 2180 nM | > 17 µM | 87% | –
O=C(c1cscn1)N1CC[C@@](O)(c2ccccc2)[C@@H]2CCCC[C@@H]21 (racemic) | 41 nM | > 17 µM | 101% | –
O=C(c1ncccn1)N1CC[C@@](O)(c2ccccc2)[C@@H]2CCCC[C@@H]21 (racemic) | 29 nM | > 17 µM | 101% | –
O=C(c1ccc(C(F)(F)F)nc1)N1CC[C@@](O)(c2ccccc2)[C@@H]2CCCC[C@@H]21 (racemic) | 12 nM | > 17 µM | 96% | –
O=C(c1ccncn1)N1CC[C@@](O)(c2ccccc2)[C@@H]2CCCC[C@@H]21 (racemic) | 140 nM | > 17 µM | 103% | –
O=C(c1cn(CC(F)(F)F)cn1)N1CC[C@@](O)(c2ccccc2)[C@@H]2CCCC[C@@H]21 (racemic) | 26 nM | > 17 µM | 104% | –
Cc1ccc(C(=O)N2CC[C@@](O)(c3ccccc3)[C@@H]3CCCC[C@@H]32)cn1 (racemic) | – | – | 99% | –
O=C(c1cccc2[nH]ncc12)N1CCC(O)(c2ccccc2)[C@@H]2CCCC[C@@H]21 (single isomer, unassigned) [listing 1 of 2 here] | 1.6 nM | > 17 µM | – | –
O=C(c1cccc2[nH]ncc12)N1CCC(O)(c2ccccc2)[C@@H]2CCCC[C@@H]21 (single isomer, unassigned) [listing 2 of 2 here] | – | – | 100% | 28%
O=C(c1csc(-c2ccncc2)n1)N1CCC(O)(c2ccccc2)[C@@H]2CCCC[C@@H]21 (single isomer, unassigned; form 1) [listing 1 of 2 here] | 0.55 nM | > 17 µM | – | –
O=C(c1csc(-c2ccncc2)n1)N1CCC(O)(c2ccccc2)[C@@H]2CCCC[C@@H]21 (single isomer, unassigned; form 1) [listing 2 of 2 here] | – | – | 100% | 12%
O=C(c1csc(-c2ccncc2)n1)N1CCC(O)(c2ccccc2)[C@@H]2CCCC[C@@H]21 (single isomer, unassigned; form 2) [listing 1 of 2 here] | 7.9 nM | > 17 µM | – | –
O=C(c1csc(-c2ccncc2)n1)N1CCC(O)(c2ccccc2)[C@@H]2CCCC[C@@H]21 (single isomer, unassigned; form 2) [listing 2 of 2 here] | – | – | 98% | 18%
O=C(c1csc(-c2ccncc2)n1)N1CCC(O)(c2ccccc2)[C@@H]2CCCC[C@@H]21 (single isomer, unassigned; form 3) | 388 nM | > 17 µM | – | –
O=C(c1csc(-c2ccncc2)n1)N1CCC(O)(c2ccccc2)[C@@H]2CCCC[C@@H]21 (single isomer, unassigned; form 4) | > 17000 nM | 0.93 µM | – | –
